Assay results of several laboratories.
Effect on: cell growth or viability

SMILES	cell line	method	time	IC50
CN1CCC(NC2CCc3[nH]c4c(C(N)=O)ccc(-c5ccccc5Cl)c4c3C2)CC1 (centres unmarked)	Jurkat		96 h	0.0193 µM
COc1cc([C@@H]2c3cc4c(cc3[C@@H](O[C@@H]3O[C@@H]5CO[C@@H](C)O[C@H]5[C@H](O)[C@H]3O)[C@H]3COC(=O)[C@H]23)OCO4)cc(OC)c1O	LN-229	MTS	72 h	0.02 µM
CC(=NNC(=O)c1cc(-c2ccccc2)n(-c2ccc(S(N)(=O)=O)cc2)n1)c1ccc(Br)cc1	PaCa-2	fluorescence	48 h	31.5 µM
Nc1nnc(-c2ccccc2O)cc1N1CC2CCC(C1)N2c1ccnc(F)c1	LNCaP	ATP luminescence	7 days	> 1 µM
Cc1ncsc1-c1ccc([C@H](C)NC(=O)[C@@H]2C[C@@H](O)CN2C(=O)[C@@H](NC(=O)CCCCCCCCCS(=O)(=O)NC(=O)c2nc(N3CCc4cccc(C(=O)Nc5nc6ccccc6s5)c4C3)ccc2-c2cnn(CC34CC5CC(CC(C5)C3)C4)c2C)C(C)(C)C)cc1	MOLT-4	MTS	48 h	0.0119 µM
CCn1cc(C=C(C#N)C(=O)c2c[nH]c3cc(OC)c(OC)cc23)c2ccccc21	MIA PaCa-2	MTT	48 h	13 µM
O=C(CSc1nc2ccccc2s1)N/N=C/c1ccc(OCC(=O)Nc2ccc(Br)cc2)cc1	LN-229	MTS	72 h	27.8 µM
Cc1nc(Nc2ncc(C(=O)Nc3c(C)cccc3Cl)s2)cc(N2CC[C@H](O)C2)n1	SU-DHL-2	ATP luminescence	72 h	> 10 µM
O=C(NO)c1ccc(Cn2cnc3c(Nc4ccc(F)c(Cl)c4)ncnc32)cc1	Jurkat	MTT	72 h	1.2 µM
FC(F)(F)c1cc(OCc2cc(-c3ccccn3)no2)c2ccccc2n1	LN-229	MTS	72 h	> 100 µM
Nc1ccccc1NC(=O)c1ccc(Cn2cnc3c(Nc4ccc(Br)cc4F)ncnc32)cc1	Jurkat	MTT	72 h	4.73 µM
Cc1c(-c2ccc(N3CCc4cccc(C(=O)Nc5nc6ccccc6s5)c4C3)nc2C(=O)NCCOCCOCCNc2cccc3c2C(=O)N(C2CCC(=O)NC2=O)C3=O)cnn1CC12CC3CC(CC(C3)C1)C2 (centres unmarked)	MOLT-4	MTS	48 h	0.0164 µM
NS(=O)(=O)c1ccc(-n2nc(-c3nnc(S)o3)cc2-c2ccccc2)cc1	PaCa-2	fluorescence	48 h	34.2 µM
Cc1ncsc1-c1ccc([C@H](C)NC(=O)[C@@H]2C[C@@H](O)CN2C(=O)[C@@H](NC(=O)CCCCCCCS(=O)(=O)NC(=O)c2nc(N3CCc4cccc(C(=O)Nc5nc6ccccc6s5)c4C3)ccc2-c2cc(C#N)n(CC34CC5CC(CC(C5)C3)C4)c2C)C(C)(C)C)cc1	MOLT-4	MTS	48 h	0.0202 µM
NS(=O)(=O)c1ccc(-n2nc(C(=O)NN3C(=O)c4ccccc4C3=O)cc2-c2ccccc2)cc1	PaCa-2	fluorescence	48 h	35.4 µM
O=c1cc(OCc2cc(-c3ccc(C(F)(F)F)cc3)no2)c2ccccc2o1	LN-229	MTS	72 h	> 100 µM
Cc1ncsc1-c1ccc([C@H](C)NC(=O)[C@@H]2C[C@@H](O)CN2C(=O)[C@@H](NC(=O)CCCCCCCCS(=O)(=O)NC(=O)c2nc(N3CCc4cccc(C(=O)Nc5nc6ccccc6s5)c4C3)ccc2-c2cnn(CC34CC5CC(CC(C5)C3)C4)c2C)C(C)(C)C)cc1	MOLT-4	MTS	48 h	0.0094 µM
COc1cc([C@@H]2c3cc4c(cc3[C@@H](O[C@@H]3O[C@@H]5CO[C@@H](C)O[C@H]5[C@H](O)[C@H]3O)[C@H]3COC(=O)[C@H]23)OCO4)cc(OC)c1O	DU-145	MTT		0.5 µM
CCNC(=O)c1nc(N2CCc3cccc(C(=O)Nc4nc5ccccc5s4)c3C2)ccc1-c1cnn(CC23CC4CC(CC(C4)C2)C3)c1C	MOLT-4	MTS	48 h	0.481 µM
COc1ccc(Nc2ncnc3c2ncn3Cc2ccc(C(=O)Nc3ccccc3N)cc2)cc1	Jurkat	MTT	72 h	9.74 µM
O=C(CSc1nc2ccccc2s1)N/N=C/c1ccc(OCC(=O)Nc2cccc(Br)c2)cc1	LN-229	MTS	72 h	65.5 µM
CN1C(=O)C(=O)c2cc3c(c4c2c1cc1ccccc14)OCO3	T47D	MTT	75 h	61 µM
O=C(CSc1nc2ccccc2s1)N/N=C/c1ccc(OCC(=O)Nc2cccc([N+](=O)[O-])c2)cc1	LN-229	MTS	72 h	24.2 µM
Cc1ncsc1-c1ccc([C@H](CC(=O)NCCCCCCCCNC(=O)c2nc(N3CCc4cccc(C(=O)Nc5nc6ccccc6s5)c4C3)ccc2-c2cnn(CC34CC5CC(CC(C5)C3)C4)c2C)NC(=O)[C@@H]2C[C@@H](O)CN2C(=O)[C@@H](NC(=O)C2(C#N)CC2)C(C)(C)C)cc1	MOLT-4	MTS	48 h	0.313 µM
CCCOc1ccc2[nH]cc(C(=O)C(C#N)=Cc3cn(C)c4ccccc34)c2c1	MIA PaCa-2	MTT	48 h	28.9 µM
Cc1ncsc1-c1ccc([C@H](C)NC(=O)[C@@H]2C[C@@H](O)CN2C(=O)[C@@H](NC(=O)CCCCS(=O)(=O)NC(=O)c2nc(N3CCc4cccc(C(=O)Nc5nc6ccccc6s5)c4C3)ccc2-c2cnn(CC34CC5CC(CC(C5)C3)C4)c2C)C(C)(C)C)cc1	MOLT-4	MTS	48 h	0.0084 µM
c1ccc(-c2cc(CNc3cccc4cccnc34)on2)cc1	LN-229	MTS	72 h	33.7 µM
Cc1ncsc1-c1ccc([C@H](C)NC(=O)[C@H]2C[C@H](O)CN2C(=O)[C@@H](NC(=O)CCCCCCCS(=O)(=O)NC(=O)c2nc(N3CCc4cccc(C(=O)Nc5nc6ccccc6s5)c4C3)ccc2-c2cnn(CC34CC5CC(CC(C5)C3)C4)c2C)C(C)(C)C)cc1	human Platelet	MTS	48 h	0.931 µM
COc1ccc(C=C(C#N)C(=O)c2c[nH]c3ccccc23)cc1	MIA PaCa-2	MTT	48 h	15.4 µM
